NR2E3 ag-1: NR2E3 (human) agonism. 320,000 tested, 0.12% active. inhibition of corepressor binding, % at 4.78 µM. GST-NR2E3/biotin-RetCOR TR-FRET, 1536-well. Q9Y5X4;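 active means percent inhibition above the cutoff of mean plus 3 SD of all tested compounds, set per screening campaign, cut at about 20% in these data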;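 further: 0% = DMSO wells and 100% = biotin wells as full block of FRET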
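Material – GST-tagged NR2E3 plus biotinylated RetCOR corepressor · Quantity – NR2E3 fusion 1.35 nM · Times – 5 h incubation at 4 °C · Medium – pH 7.5 Tris-based buffer · Technique – TR-FRET, Eu(K)-anti-GST donor, streptavidin-D2 acceptor, ex 340, em 617/671 nm · Benchmarks – high control biotin, low control 0.6% DMSO · Format – 1536-well plates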
NR1D1 modulator: modulates human Rev-erb alpha binding to DNA. AID 1259318. P20393. 370,000 tested, 0.79% active. Rev-erbα–FITC-DNA binding, fluorescence polarization, 90 min. activity, % at 10 µM;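 active means activity above about 14%, limit read from the data; passing the limit was not always enough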;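 further: 0% = DMSO wells with 35 nM protein and 100% = DMSO wells with 750 nM protein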
MC4R antag cAMP: blocks human MC4R cAMP signaling | P32245 | MC4R-expressing cells, MTII-stimulated cAMP, LANCE TR-FRET | inhibition, % at 6.5 µM | 360,000 tested, 0.48% active | AID 540295;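 active means inhibition above its plate's cutoff, the mean of tested wells on that plate plus 3 SD, cut at about 29% in these data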;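 further: 0% = Melanotan II alone and 100% = Melanotan II plus saturating MCL0020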
Target sequence (P32245 whole entry, looked up): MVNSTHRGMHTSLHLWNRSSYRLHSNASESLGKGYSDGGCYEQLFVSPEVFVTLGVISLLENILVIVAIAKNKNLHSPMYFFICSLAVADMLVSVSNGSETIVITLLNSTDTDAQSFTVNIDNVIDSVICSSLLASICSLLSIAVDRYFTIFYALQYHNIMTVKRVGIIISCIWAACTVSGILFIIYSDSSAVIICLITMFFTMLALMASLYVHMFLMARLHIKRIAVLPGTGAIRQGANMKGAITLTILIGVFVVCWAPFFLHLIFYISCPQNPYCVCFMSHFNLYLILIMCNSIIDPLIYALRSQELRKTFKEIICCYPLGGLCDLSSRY
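Material: U2OS-MC4R stable cell line | Reagent: Melanotan II challenge after compound preincubation | Doses: One concentration, 6.5 µM nominal | Incubation: 30-min compound preincubation, 1-h Melanotan II challenge, 1-h detection, room temperature | Signal: TR-FRET cAMP assay | Replicates: One well per compound, no replicates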
MC4R barr agon: human MC4R agonism via beta-arrestin; P32245; U2OS MC4R beta-arrestin complementation, luminescence; percent of melanotan II response, DMSO zero; activation, % at 8.9 µM; 360,000 tested, 0.98% active; AID 540308;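 active means activation above a per-plate cutoff, the mean activation of sample wells on that plate plus 3 SD, cut at about 8% in these data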
PG9 binder: PG9 antibody binding by small molecule | TR-FRET gp120-PG9 antibody binding | inhibition, % at 6.7 µM | 360,000 tested, 0.43% active; in the data active means inhibition above about 8.5%
NR2E3 ag-2: activates human NR2E3 receptor; 360,000 tested, 0.35% active; inhibition of corepressor binding, % at 3.98 µM; CHO-S Gal4-NCOR/VP16-NR2E3 two-hybrid, luciferase; Q9Y5X4; AID 602229;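 active means inhibition above the mean of all tested compounds plus 3 SD, cut at about 70% in these data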;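 further: 0% = DMSO with NR2E3 transfected cells and 100% = cells lacking NR2E3 construct; higher means lower luciferase signal from less NR2E3 corepressor binding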
MC4R barr conf: human MC4R beta-arrestin agonism confirmation; shares compounds with MC4R barr agon; U2OS MC4R beta-arrestin recruitment, luminescence; scaled DMSO 0%, Melanotan II 100%; activation, % at 8.9 µM; 2,400 tested, 31% active; AID 602192;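 active means mean activation across replicates above the hit cutoff set in the earlier primary screen, cut at about 8% in these data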
MOR-DOR barr ag: OPRM1-OPRD1 heterodimer agonism counter-screen; shares compounds with MC4R barr agon; U2OS PathHunter beta-arrestin, beta-gal luminescence; percent of deltorphin B response, DMSO zero; activation, % at 9.2 µM; 2,400 tested, 5.8% active;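 active means mean activation across replicates exceeds the hit threshold derived in the earlier primary screen, cut at about 18% in these data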;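 further: 100% = deltorphin B at 0.9 µM final and 0% = DMSO alone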
* hit, by the source's call; . = no result shown. The list is not random: actives were taken first. Their share in the collection is about 2.7%.

SMILES | NR2E3 ag-1 | NR1D1 modulator | MC4R antag cAMP | MC4R barr agon | PG9 binder | NR2E3 ag-2 | MC4R barr conf | MOR-DOR barr ag
CCOC(=O)c1c(Nc2ccccc2)sc(/C=C2\C=Nc3ccccc32)c1O | -1 | . | 4 | 15* | . | -14 | 4 | 5
Cc1ccc(OCC(=O)NC(=S)Nc2cccc(NC(=O)c3ccccc3Cl)c2)cc1 | 3 | 5 | 1 | 15* | 2 | -10 | 6 | 4
CCOC(=O)C1=C(CS(=O)(=O)c2ccccc2)NC(=O)NC1c1cccc(OC)c1 (centres undefined) | -1 | -1 | 9 | 0 | -2 | 1 | . | .
COc1ccc2nc(NC(=O)c3ccccc3C(=O)O)sc2c1 | 0 | -2 | 3 | 0 | 0 | -11 | . | .
COC(=O)CCCN1C(=O)NC(c2ccc(-c3ccccc3)cc2)C(C(=O)OCc2ccccc2)=C1C (centres undefined) | . | 2 | 6 | 12* | -1 | -4 | 12* | 3
Cc1ccc(CNC(=O)c2ccc3c(=O)c(O)c(-c4ccc(C)cc4)[nH]c3c2)cc1 | 1 | -2 | 5 | 13* | 2 | -36 | 1 | 9
Cc1ccc(NC(=O)CN(Cc2ccccc2)S(C)(=O)=O)cc1C | 2 | -3 | 2 | -1 | 2 | 4 | . | .
O=C(Nc1ccc2c(c1)OCO2)c1cc(-c2ccccc2Cl)on1 | 5 | 2 | -5 | 32* | 2 | -8 | 2 | 4
CCOC(=O)Cc1csc(NC(=O)c2cccc([N+](=O)[O-])c2)n1 | 1 | -2 | 1 | -2 | 1 | -14 | . | .
C[C@H](NC(=O)C1CCN(S(=O)(=O)c2ccccc2)CC1)C(=O)NCc1ccc(Cl)c(Cl)c1 | 1 | -4 | 6 | -3 | -1 | 22 | . | .
Cc1ccc(CN2C(=O)N/C(=C\c3ccc(-c4ccc(C(=O)O)cc4C)o3)C2=O)cc1 | 1 | -1 | 11 | 0 | -1 | -49 | . | .
COc1ccc(-c2cnc3c(NC(C)=O)cc(-c4ccc(S(C)(=O)=O)cc4)cn23)cc1OC | . | 4 | 5 | 11* | -1 | -45 | 9.8* | 3
COc1cc(NC(=O)c2ccc(OC)c([N+](=O)[O-])c2)ccc1NC(=O)c1ccco1 | 0 | -1 | -1 | 8 | -2 | 21 | . | .
COc1cc(OC)cc(C(=O)NC(=S)Nc2ccc(NC(=O)c3ccco3)cc2)c1 | -2 | -3 | 1 | 12* | -1 | 12 | 3 | 5
Fc1cccc(Nc2nc(-c3ccncc3)nc3ccccc23)c1 | -2 | -2 | 27 | 12* | -3 | 26 | 1 | 6
Cn1cnc([N+](=O)[O-])c1N=C(N)N | -4 | -3 | 14 | -2 | -1 | -6 | . | .
COc1ccc(C[C@H]2CN3C(=NC[C@@H]3Cc3ccc(O)cc3)N2CCNC(=O)c2ccc(C)c(Br)c2)cc1 | -3 | -1 | 4 | -1 | 0 | 2 | . | .
O=C(CSc1nc2ccccc2s1)CSc1nc2ccccc2s1 | 4 | -2 | 0 | 15* | -2 | -44 | 8 | 2
COc1ccc(Nc2nc(-c3ccccc3O)nc3ccccc23)cc1 | 1 | -2 | 4 | 4 | 0 | -31 | . | .
O=C(CCCOC(=O)c1ccc(O)cc1O)c1ccc(Br)cc1 | . | 8 | 5 | 10* | 0 | 44 | 8.7* | 7
CC(=O)c1c(C)[nH]c(C(=O)OCC(=O)Nc2ccc([N+](=O)[O-])cc2Cl)c1C | 0 | -8 | 8 | 28* | 0 | -7 | 2 | 16
CCN(CC)CCNC(=O)Cc1c(C(=O)O)n(CC)c2ccccc12 | 5 | -4 | 9 | -1 | -1 | -13 | . | .
COc1cc2ccccc2cc1C(=O)OCc1nc2ccsc2c(=O)[nH]1 | 7 | 3 | 4 | 15* | 3 | 10 | 4 | 6
COc1ccc(NC(=O)Nc2nnc(-c3ccccc3SCc3ccccc3)s2)cc1 | -2 | 4 | 1 | 18* | -2 | -30 | 17* | 5

Screening results (PubChem BioAssay)
